# Assay results as given in article PMC8769552 (Science Advances, 2022).
# Columns and labels:
# HeLa cells = test: Histone lactylation and acetylation in HeLa cells after inhibitor treatment; type: cell-based, human; conditions: 5-hour treatment, TMP195 5 μM, NAM 10 mM; for global histone lactylation levels: sodium butyrate 2 mM, TSA 1 μM, apicidin 1 μM
# How it was run: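 HeLa cells treated 5 h with pan-HDAC inhibitors (2 mM or 1 μM), HDAC1–3-selective inhibitor (1 μM), class IIa-selective inhibitor (5 μM) or pan-sirtuin inhibitor (10 mM). Histone lactylation and acetylation by Western blot: blocked in 3% BSA/TBST 1 h at RT, primary antibody overnight at 4°C, LI-COR secondary 1:10,000 for 1 h, Odyssey imaging.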
# [1] = system: HEK293T whole-cell lysates; test: Fluorogenic lysate deacylase assay; type: biochemical, human; conditions: 37°C, 60 min; for conversion of AMC substrate by whole-cell lysate: substrate 50 μM, lysate 30 μg per well, NAD+ 500 μM, tris buffer, n = 4
# HDAC3 = type: biochemical, human; conditions: acid-extracted histones from HeLa cells, recombinant HDAC3
# How it was run: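 Histones acid-extracted from HeLa cells (hypotonic sucrose/Triton wash, no-salt EDTA/EGTA step, 0.2 M H2SO4 overnight at 4°C, 20% TCA precipitation). 20 μg histones incubated with 0.2 μg recombinant human HDAC at 37°C for 1 or 4 h in tris buffer (50 mM tris/Cl, 137 mM NaCl, 2.7 mM KCl, 1 mM MgCl2, pH 8). Stopped by boiling 5 min in loading buffer; Western blot readout.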
# HDAC1 = HDAC1 (Homo sapiens, UniProt Q13547); test: Fluorogenic Michaelis-Menten assay; type: biochemical; conditions: K(D-la) versus K(L-la), Ac-LGK-AMC; stated for HDAC1/2
# HDAC2 = test: Fluorogenic Michaelis-Menten assay; type: biochemical, human; conditions: K(D-la) versus K(L-la), Ac-LGK-AMC; stated for HDAC1/2
# HDAC3/NCoR2 = HDAC3/NCoR2 (Homo sapiens, UniProt O15379+Q9Y618); test: Fluorogenic Michaelis-Menten assay; type: biochemical; conditions: K(D-la) versus K(L-la), Ac-LGK-AMC
# HDAC1–3 = test: Fluorogenic substrate screening assay; type: biochemical, human; conditions: substrate 50 μM, HDACs 50 nM, tris buffer, 37°C, 60 min; n = 2
# Sequence of HDAC3/NCoR2 (O15379 whole entry): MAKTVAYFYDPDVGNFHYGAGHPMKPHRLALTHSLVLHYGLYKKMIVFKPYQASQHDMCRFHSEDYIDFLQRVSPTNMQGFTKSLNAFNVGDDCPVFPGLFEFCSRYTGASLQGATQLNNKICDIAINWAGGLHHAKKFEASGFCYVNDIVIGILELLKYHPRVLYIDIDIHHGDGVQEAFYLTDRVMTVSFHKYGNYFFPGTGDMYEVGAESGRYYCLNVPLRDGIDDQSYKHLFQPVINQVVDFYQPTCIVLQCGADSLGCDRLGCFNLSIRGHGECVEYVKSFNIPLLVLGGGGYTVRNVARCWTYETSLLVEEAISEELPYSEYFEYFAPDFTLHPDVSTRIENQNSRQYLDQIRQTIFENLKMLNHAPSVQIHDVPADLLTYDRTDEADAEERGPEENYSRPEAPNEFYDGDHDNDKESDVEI
# Sequence of HDAC3/NCoR2 (Q9Y618 389-480 partner limits assumed): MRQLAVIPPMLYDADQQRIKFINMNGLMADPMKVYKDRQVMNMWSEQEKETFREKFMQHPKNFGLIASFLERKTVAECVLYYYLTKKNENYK
# Sequence of HDAC1 (Q13547 whole entry): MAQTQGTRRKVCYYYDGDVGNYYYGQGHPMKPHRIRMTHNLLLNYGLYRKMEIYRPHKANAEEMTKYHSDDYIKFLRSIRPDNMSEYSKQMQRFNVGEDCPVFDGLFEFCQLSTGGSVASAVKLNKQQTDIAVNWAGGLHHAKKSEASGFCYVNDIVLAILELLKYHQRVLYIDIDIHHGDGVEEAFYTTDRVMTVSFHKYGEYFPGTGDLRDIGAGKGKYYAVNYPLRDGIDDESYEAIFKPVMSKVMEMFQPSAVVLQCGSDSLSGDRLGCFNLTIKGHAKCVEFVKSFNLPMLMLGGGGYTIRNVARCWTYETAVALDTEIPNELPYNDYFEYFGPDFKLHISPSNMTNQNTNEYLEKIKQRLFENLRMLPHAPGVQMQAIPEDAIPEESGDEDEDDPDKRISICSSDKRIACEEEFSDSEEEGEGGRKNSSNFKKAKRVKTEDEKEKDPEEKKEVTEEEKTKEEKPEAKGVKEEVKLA
compound,measurement,setting,value
CC(C)(CNC(=O)c1cccc(-c2noc(C(F)(F)F)n2)c1)c1coc(-c2ccccc2)n1 [TMP195],histone Kac levels,HeLa cells,lack of effect
same,global histone lactylation levels,HeLa cells,failed to affect histone lactylation levels substantially
"NC(=O)c1cccnc1 [NAM, nicotinamide]",effect of inhibitor on lysate deacylation of 1a–c,"[1]; NAM 10 mM, substrates 50 μM",did not substantially change the outcome of the deacylation events
same,histone Kac levels,HeLa cells,does not affect histone Kac levels
same,global histone lactylation levels,HeLa cells,failed to affect histone lactylation levels substantially
"CC(/C=C/C(=O)NO)=C\[C@@H](C)C(=O)c1ccc(N(C)C)cc1 [TSA, trichostatin A]",global histone lactylation levels,HeLa cells,increased global histone lactylation levels
same,inhibition of HDAC3-mediated decrease of global histone lactylation,HDAC3,could be inhibited
CCCC(=O)[O-].[Na+] [sodium butyrate],global histone lactylation levels,HeLa cells,increased global histone lactylation levels
Ac-Leu-Gly-Lys(D-La)-AMC [2c],fold higher kcat/KM for 2c than for 2b,HDAC1,> 6 fold
same,fold higher kcat/KM for 2c than for 2b,HDAC2,> 6 fold
same,fold higher kcat/KM for 2c than for 2b,HDAC3/NCoR2,3.5 fold
Ac-Ala-Pro-Arg-Lys(L-La)-AMC [1b],conversion of AMC substrate by whole-cell lysate,[1],"able to remove the lactyl modifications, albeit to a lower extent than the corresponding Kac modification"
Ac-Gln-Pro-Lys-Lys(L-La)-AMC [4b],deacylase activity (AMC release),HDAC1–3,measurable activity
CCC(=O)CCCCC[C@@H]1NC(=O)[C@H]2CCCCN2C(=O)[C@H]([C@@H](C)CC)NC(=O)[C@H](Cc2cn(OC)c3ccccc23)NC1=O [apicidin],global histone lactylation levels,HeLa cells,enhanced lactylation
same,inhibition of HDAC3-mediated decrease of global histone lactylation,HDAC3,could be inhibited
Ac-Ala-Pro-Arg-Lys(D-La)-AMC [1c],conversion of AMC substrate by whole-cell lysate,[1],converted to a larger extent than its K(L-la) counterpart
